Laboratory results as given in ChEMBL document CHEMBL3425427, “Pyrido[4,3-e][1,2,4]triazolo[4,3-a]pyrazines as Selective, Brain Penetrant Phosphodiesterase 2 (PDE2) Inhibitors” (ACS Med Chem Lett, 2015).
Converted amounts (≈) assume the structure as drawn. Each block holds one compound with its values, some of them ahead of it.

Tests used:
Rattus norvegicus [1] = experiment: In vivo PDE2 occupancy in Wistar rat assessed as inhibition of specific binding of [3H]-4-((1-(5-butoxypyridin-3-yl)-4-methyl-[1,2,4]triazolo[4,3-a]quinoxalin-8-yl)methyl)morpholine radiotracer at 10 mg/kg, sc and pre-treated with 2.5 mg/kg, sc PDE10 inhibitor MP10; format: functional
[2] = Ratio of drug level in brain to plasma of Sprague-Dawley rat at 10 mg/kg, sc after 1 hr; format: ADME, organism-based; set-up: dose 10 mg/kg, route subcutaneous; conditions: read-out: BPR
Outline: (§1)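 Fed male Sprague-Dawley rats, n = 2 per time point, given 10 mg/kg s.c. in 20% HPβCD at pH 3.5−4. Brain and plasma levels taken 1 h after dosing; brain-to-plasma ratio computed from these.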

[3] = Drug metabolism in human liver microsomes at 1 uM incubated for 15 mins at 37 degC; format: ADME; conditions: read-out: Drug metabolism
Outline: (§2)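 Compound at 1 μM incubated 15 min at 37 °C with human or rat liver microsomes; read-out is percent metabolized.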

[4] = Drug metabolism in rat liver microsomes at 1 uM incubated for 15 mins at 37 degC; format: ADME; conditions: read-out: Drug metabolism; outline: as §2
[5] = Unbound fraction in Sprague-Dawley rat brain homogenates at 10 mg/kg, sc after 5 hrs at 37 degC by rapid equilibrium dialysis; format: ADME, organism-based; set-up: dose 10 mg/kg, route subcutaneous; conditions: brain homogenate
Outline: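 Unbound fraction measured in rat brain homogenate by rapid equilibrium dialysis, 5 h incubation at 37 °C.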

[6] = Drug level in Sprague-Dawley rat brain homogenates at 10 mg/kg, sc after 1 hr; format: ADME, organism-based; set-up: dose 10 mg/kg, route subcutaneous; conditions: read-out: Drug uptake; outline: as §1
[7] = molecular target: T1, cAMP and cAMP-inhibited cGMP 3',5'-cyclic phosphodiesterase 10A (Rattus norvegicus, UniProt Q9QYJ6); experiment: Inhibition of 6-His-tagged rat recombinant PDE10A expressed in Sf9 cells using [3H]cAMP incubated for 60 mins by scintillation proximity assay
T1 sequence (Q9QYJ6 whole entry): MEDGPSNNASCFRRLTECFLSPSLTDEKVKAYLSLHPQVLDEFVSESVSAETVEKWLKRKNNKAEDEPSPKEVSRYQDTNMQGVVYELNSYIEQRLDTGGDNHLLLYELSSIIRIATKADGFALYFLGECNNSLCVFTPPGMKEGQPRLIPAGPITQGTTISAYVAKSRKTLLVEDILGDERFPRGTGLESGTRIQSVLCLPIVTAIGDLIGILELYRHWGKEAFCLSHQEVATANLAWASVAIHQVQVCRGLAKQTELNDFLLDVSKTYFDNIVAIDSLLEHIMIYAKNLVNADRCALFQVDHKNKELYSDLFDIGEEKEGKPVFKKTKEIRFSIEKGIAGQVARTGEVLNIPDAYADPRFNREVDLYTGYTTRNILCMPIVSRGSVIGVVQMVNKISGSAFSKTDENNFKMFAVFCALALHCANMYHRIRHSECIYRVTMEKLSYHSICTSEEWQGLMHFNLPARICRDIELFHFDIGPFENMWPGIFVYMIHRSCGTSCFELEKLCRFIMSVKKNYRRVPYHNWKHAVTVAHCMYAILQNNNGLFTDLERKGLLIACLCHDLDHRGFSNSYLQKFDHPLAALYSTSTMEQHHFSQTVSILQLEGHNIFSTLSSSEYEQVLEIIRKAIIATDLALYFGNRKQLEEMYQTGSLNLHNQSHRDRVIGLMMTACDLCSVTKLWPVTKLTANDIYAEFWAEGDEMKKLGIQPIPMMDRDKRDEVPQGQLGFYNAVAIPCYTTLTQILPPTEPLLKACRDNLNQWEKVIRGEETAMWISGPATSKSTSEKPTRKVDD

CYP3A4 = CYP3A4 (Homo sapiens, UniProt P08684); experiment: Inhibition of CYP3A4 (unknown origin) at 5 uM; format: ADME
[8] = AUC (0 to infinity) in Sprague-Dawley rat at 2.5 mg/kg, iv; format: ADME, organism-based; set-up: dose 2.5 mg/kg, route intravenous, time infinity; conditions: plasma
[9] = molecular target: High affinity 3',5'-cyclic-AMP phosphodiesterase 7A (Homo sapiens, UniProt Q13946); experiment: Inhibition of 6-His-tagged human recombinant PDE7A1 expressed in Sf9 cells by scintillation proximity assay
CYP2D6 = CYP2D6 (Homo sapiens, UniProt P10635); experiment: Inhibition of CYP2D6 (unknown origin) at 5 uM; format: ADME
[10] = AUC (0 to infinity) in Sprague-Dawley rat at 10 mg/kg, po; format: ADME, organism-based; set-up: time infinity, dose 10 mg/kg, route oral; conditions: plasma
Salmonella typhimurium = experiment: Genotoxicity in Salmonella typhimurium at 125 ug/ml by AMES-2 test; format: toxicity, organism-based; conditions: salmonella enterica subsp. enterica serovar typhimurium
Outline: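 Colorimetric AMESII bacterial mutagenicity kit, adapted; compound tested at 125 μg/mL.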

[11] = molecular target: High affinity cGMP-specific 3',5'-cyclic phosphodiesterase 9A (Homo sapiens, UniProt O76083); experiment: Inhibition of 6-His-tagged human recombinant PDE9A1 expressed in Sf9 cells by scintillation proximity assay
[12] = Cmax in Sprague-Dawley rat at 10 mg/kg, po; format: ADME, organism-based; set-up: dose 10 mg/kg, route oral; conditions: in vivo
Outline: (§3)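 Male Sprague-Dawley rats, fed; n = 3 per time point. Dosed 2.5 mg/kg i.v. or 10 mg/kg p.o.; plasma PK parameters derived from both routes.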

[13] = Half life in Sprague-Dawley rat at 2.5 mg/kg, iv; format: ADME, organism-based; set-up: dose 2.5 mg/kg, route intravenous; conditions: in vivo; outline: as §3
Phosphodiesterase 6 = experiment: Inhibition of human PDE6AB by scintillation proximity assay; format: protein assay
[14] = Dissociation constant, pKa of the compound; format: physicochemical
Rattus norvegicus [15] = experiment: In vivo PDE2 occupancy in Wistar rat assessed as inhibition of specific binding of [3H]-4-((1-(5-butoxypyridin-3-yl)-4-methyl-[1,2,4]triazolo[4,3-a]quinoxalin-8-yl)methyl)morpholine radiotracer and pre-treated with 2.5 mg/kg, sc PDE10 inhibitor MP10
[16] = Initial plasma concentration in Sprague-Dawley rat at 2.5 mg/kg, iv; format: ADME, organism-based; set-up: dose 2.5 mg/kg, route intravenous; outline: as §3
[17] = Half life in Sprague-Dawley rat at 10 mg/kg, po; format: ADME, organism-based; set-up: dose 10 mg/kg, route oral; conditions: in vivo; outline: as §3
CYP2C9 = CYP2C9 (Homo sapiens, UniProt P11712); experiment: Inhibition of CYP2C9 (unknown origin) at 5 uM; format: ADME
[18] = Solubility in pH 3.9 buffer with 20% HPbetaCD; format: physicochemical
[19] = Clearance in Sprague-Dawley rat at 2.5 mg/kg, iv; format: ADME, organism-based; set-up: dose 2.5 mg/kg, route intravenous; conditions: in vivo; outline: as §3
[20] = molecular target: 3',5'-cyclic-AMP phosphodiesterase 4D (Homo sapiens, UniProt Q08499); experiment: Inhibition of 6-His-tagged human recombinant PDE4D3 expressed in Sf9 cells by scintillation proximity assay
[21] = molecular target: cGMP-inhibited 3',5'-cyclic phosphodiesterase 3B (Homo sapiens, UniProt Q13370); experiment: Inhibition of human PDE3B by scintillation proximity assay
CYP1A2 = molecular target: T2, CYP1A2 (Homo sapiens, UniProt P05177); experiment: Inhibition of CYP1A2 (unknown origin) at 5 uM; format: ADME
T2 sequence (P05177 whole entry): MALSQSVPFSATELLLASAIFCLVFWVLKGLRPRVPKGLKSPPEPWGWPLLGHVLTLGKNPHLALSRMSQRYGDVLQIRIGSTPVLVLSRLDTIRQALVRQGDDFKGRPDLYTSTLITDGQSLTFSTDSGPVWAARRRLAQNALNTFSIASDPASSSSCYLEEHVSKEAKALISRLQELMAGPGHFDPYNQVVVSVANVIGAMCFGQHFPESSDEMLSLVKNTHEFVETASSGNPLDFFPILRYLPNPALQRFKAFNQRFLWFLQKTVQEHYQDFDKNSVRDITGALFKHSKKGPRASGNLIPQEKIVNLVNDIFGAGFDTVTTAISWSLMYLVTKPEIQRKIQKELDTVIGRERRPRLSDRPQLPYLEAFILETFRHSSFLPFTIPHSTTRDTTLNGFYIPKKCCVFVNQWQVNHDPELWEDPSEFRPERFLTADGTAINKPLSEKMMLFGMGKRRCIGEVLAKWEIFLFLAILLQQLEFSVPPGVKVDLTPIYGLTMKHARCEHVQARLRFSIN

[22] = Tmax in Sprague-Dawley rat at 10 mg/kg, po; format: ADME, organism-based; set-up: dose 10 mg/kg, route oral; conditions: in vivo; outline: as §3
[23] = Kinetic solubility in pH 7.4 buffer incubated for 4 hrs; format: physicochemical; conditions: read-out: Kinetic_solubility
[24] = Solubility in pH 7.4 buffer; format: physicochemical
[25] = Volume of distribution at steady state in Sprague-Dawley rat at 2.5 mg/kg, iv; format: ADME, organism-based; set-up: dose 2.5 mg/kg, route intravenous; conditions: in vivo, read-out: Vdss; outline: as §3
[26] = Oral bioavailability in Sprague-Dawley rat at 10 mg/kg; format: ADME, organism-based; conditions: in vivo; outline: as §3
[27] = Dissociation constant, pKa of the compound at 25 degC by potentiometric titration method; format: physicochemical
[28] = molecular target: Dual 3',5'-cyclic-AMP and -GMP phosphodiesterase 11A (Homo sapiens, UniProt Q9HCR9); experiment: Inhibition of full length human PDE11A4 expressed in HEK cells by scintillation proximity assay; set-up: species or system HEK293
[29] = Drug formulatability in 20% HPbetaCD at pH >3.5 buffer; format: physicochemical; conditions: 20% HPbetaCD in buffer at pH >3.5; read-out: Activity
[30] = molecular target: cGMP-specific 3',5'-cyclic phosphodiesterase (Homo sapiens, UniProt O76074); experiment: Inhibition of 6-His-tagged human recombinant PDE5A3 expressed in Sf9 cells by scintillation proximity assay
[31] = molecular target: Dual specificity calcium/calmodulin-dependent 3',5'-cyclic nucleotide phosphodiesterase 1A (Homo sapiens, UniProt P54750); experiment: Inhibition of human PDE1A by scintillation proximity assay
CYP2C19 = CYP2C19 (Homo sapiens, UniProt P33261); experiment: Inhibition of CYP2C19 (unknown origin) at 5 uM; format: ADME
[32] = Apparent volume of distribution in Sprague-Dawley rat at 2.5 mg/kg, iv; format: ADME, organism-based; set-up: dose 2.5 mg/kg, route intravenous; conditions: in vivo, read-out: Vz; outline: as §3

Sequence of CYP2C9 (P11712 whole entry): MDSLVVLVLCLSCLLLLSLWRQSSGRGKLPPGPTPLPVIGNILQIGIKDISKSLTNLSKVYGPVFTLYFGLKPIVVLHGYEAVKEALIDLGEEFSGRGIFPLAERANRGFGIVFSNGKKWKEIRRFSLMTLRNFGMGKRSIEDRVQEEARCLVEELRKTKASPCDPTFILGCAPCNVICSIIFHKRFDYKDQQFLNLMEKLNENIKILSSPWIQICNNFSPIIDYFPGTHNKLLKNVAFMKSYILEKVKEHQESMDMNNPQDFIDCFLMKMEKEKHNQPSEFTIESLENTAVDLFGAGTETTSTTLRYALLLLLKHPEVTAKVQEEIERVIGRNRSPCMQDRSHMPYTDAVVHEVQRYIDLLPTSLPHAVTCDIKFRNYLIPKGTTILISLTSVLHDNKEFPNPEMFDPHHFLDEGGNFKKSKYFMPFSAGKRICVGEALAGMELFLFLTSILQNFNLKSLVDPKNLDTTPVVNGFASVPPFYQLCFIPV
Sequence of CYP2D6 (P10635 whole entry): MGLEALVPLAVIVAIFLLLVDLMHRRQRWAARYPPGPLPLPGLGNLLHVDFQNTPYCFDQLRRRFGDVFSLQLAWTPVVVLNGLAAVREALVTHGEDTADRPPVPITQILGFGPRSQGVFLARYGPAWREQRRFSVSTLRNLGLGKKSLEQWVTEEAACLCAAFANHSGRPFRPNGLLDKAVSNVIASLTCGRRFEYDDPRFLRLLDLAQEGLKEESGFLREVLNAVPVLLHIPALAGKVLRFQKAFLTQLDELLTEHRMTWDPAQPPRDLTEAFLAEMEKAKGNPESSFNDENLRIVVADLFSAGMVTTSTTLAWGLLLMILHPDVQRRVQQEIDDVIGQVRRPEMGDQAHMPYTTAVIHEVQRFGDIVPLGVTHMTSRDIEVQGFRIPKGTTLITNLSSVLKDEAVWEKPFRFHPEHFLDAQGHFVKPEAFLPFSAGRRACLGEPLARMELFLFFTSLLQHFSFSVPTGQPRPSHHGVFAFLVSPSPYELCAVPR
Sequence of Dual specificity calcium/calmodulin-dependent 3',5'-cyclic nucleotide phosphodiesterase 1A (P54750 whole entry): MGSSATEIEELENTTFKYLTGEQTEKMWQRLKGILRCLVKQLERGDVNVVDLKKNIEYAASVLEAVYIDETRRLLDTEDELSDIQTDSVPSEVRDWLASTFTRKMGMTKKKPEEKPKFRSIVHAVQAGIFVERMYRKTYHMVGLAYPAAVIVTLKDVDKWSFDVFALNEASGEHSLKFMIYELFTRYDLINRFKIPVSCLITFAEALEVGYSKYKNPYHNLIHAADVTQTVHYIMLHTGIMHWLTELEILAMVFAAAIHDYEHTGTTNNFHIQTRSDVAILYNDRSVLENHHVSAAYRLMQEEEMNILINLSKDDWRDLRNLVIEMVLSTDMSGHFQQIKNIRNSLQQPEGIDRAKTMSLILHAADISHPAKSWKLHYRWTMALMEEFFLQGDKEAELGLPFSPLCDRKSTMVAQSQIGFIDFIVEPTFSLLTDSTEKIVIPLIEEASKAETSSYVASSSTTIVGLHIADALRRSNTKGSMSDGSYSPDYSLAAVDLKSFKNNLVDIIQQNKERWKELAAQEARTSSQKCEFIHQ
Sequence of High affinity 3',5'-cyclic-AMP phosphodiesterase 7A (Q13946 whole entry): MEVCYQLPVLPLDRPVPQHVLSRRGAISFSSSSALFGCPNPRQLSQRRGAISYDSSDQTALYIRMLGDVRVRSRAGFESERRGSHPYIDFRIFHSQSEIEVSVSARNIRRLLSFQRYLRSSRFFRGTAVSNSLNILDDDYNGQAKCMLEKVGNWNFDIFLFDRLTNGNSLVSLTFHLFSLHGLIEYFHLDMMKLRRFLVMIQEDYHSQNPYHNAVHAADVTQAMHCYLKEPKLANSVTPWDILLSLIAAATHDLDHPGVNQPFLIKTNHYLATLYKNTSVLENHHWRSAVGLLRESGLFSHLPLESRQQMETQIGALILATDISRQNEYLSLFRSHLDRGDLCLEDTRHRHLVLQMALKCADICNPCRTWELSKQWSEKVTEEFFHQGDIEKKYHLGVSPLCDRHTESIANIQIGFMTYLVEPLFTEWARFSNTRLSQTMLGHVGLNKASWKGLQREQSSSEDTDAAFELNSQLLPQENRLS
Sequence of High affinity cGMP-specific 3',5'-cyclic phosphodiesterase 9A (O76083 whole entry): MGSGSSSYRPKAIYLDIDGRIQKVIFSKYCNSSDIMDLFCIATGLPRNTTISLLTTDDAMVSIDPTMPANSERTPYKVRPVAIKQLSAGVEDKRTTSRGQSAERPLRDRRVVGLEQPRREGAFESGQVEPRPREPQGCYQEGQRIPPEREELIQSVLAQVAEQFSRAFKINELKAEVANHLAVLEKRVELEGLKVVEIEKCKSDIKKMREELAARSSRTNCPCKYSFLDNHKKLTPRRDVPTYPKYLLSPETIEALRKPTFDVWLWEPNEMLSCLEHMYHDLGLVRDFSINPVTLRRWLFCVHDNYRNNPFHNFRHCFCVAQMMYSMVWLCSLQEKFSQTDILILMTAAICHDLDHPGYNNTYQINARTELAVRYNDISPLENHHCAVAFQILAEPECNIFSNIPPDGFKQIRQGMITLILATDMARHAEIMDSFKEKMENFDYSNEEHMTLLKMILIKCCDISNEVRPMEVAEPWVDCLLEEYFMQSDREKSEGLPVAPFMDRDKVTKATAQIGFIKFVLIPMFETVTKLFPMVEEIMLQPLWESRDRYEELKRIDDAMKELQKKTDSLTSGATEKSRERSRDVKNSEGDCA
Sequence of cGMP-inhibited 3',5'-cyclic phosphodiesterase 3B (Q13370 whole entry): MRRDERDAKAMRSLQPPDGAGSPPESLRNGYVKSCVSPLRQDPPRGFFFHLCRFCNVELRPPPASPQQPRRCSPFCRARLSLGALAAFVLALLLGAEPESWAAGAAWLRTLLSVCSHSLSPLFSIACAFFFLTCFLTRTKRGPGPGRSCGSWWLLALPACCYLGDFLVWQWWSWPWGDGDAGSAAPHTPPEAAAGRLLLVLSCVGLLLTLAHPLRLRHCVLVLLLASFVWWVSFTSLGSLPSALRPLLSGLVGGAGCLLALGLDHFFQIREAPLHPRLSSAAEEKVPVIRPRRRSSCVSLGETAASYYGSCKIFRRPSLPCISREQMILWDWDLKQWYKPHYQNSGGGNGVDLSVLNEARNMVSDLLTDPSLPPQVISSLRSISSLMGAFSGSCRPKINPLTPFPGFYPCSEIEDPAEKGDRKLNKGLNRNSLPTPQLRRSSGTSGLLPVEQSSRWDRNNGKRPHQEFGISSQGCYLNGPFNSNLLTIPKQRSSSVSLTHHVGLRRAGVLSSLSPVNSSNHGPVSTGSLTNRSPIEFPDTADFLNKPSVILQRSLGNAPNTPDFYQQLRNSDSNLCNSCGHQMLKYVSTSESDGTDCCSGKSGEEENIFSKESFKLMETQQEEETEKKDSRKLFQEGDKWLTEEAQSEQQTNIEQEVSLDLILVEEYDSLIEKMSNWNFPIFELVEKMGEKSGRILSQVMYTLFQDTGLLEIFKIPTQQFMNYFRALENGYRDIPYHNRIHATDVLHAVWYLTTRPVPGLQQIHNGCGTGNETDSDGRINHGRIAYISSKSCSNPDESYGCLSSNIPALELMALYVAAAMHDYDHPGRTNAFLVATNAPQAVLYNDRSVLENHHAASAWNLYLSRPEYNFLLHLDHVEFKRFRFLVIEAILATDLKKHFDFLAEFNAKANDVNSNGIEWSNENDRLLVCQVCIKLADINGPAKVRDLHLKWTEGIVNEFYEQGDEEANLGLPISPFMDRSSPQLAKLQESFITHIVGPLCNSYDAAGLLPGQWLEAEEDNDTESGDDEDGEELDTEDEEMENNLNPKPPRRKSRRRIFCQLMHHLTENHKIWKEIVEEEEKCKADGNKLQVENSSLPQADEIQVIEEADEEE
Sequence of CYP3A4 (P08684 whole entry): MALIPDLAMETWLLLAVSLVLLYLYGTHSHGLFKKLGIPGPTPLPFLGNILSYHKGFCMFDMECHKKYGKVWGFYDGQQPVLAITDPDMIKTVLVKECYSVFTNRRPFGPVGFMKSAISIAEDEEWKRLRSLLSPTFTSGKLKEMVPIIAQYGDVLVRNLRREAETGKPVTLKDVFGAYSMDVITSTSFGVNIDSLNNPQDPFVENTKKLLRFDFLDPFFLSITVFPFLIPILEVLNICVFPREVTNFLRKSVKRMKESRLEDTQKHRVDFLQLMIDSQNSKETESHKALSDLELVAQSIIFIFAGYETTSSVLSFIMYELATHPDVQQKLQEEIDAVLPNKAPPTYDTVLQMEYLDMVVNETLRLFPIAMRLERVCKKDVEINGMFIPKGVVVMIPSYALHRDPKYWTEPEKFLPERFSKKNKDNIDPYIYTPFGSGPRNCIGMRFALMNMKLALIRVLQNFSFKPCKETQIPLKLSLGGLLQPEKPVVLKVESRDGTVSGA
Sequence of CYP2C19 (P33261 whole entry): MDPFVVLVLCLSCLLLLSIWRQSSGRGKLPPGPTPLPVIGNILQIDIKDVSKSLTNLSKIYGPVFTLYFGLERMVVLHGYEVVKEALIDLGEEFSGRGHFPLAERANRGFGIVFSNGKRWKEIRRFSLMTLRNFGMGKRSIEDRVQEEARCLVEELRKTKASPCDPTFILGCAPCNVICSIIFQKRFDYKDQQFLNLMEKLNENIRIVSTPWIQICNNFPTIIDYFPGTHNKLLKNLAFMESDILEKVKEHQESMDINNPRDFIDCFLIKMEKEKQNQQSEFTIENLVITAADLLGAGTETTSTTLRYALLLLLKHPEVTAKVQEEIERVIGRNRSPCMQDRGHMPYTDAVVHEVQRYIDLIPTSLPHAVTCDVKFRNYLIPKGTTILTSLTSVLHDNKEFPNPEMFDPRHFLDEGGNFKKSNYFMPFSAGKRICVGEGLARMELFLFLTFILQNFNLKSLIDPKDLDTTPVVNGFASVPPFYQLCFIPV

Compound: CCCCOc1cncc(-c2nnc3c(C)nc4ccncc4n23)c1
Occ (Rattus norvegicus [1]): 23% | Kp at 1 h [2]: 0.61 | metabolised at 0.25 h, 1 µM [3]: 6% | metabolised at 0.25 h, 1 µM [4]: 46% | fraction unbound at 5 h [5]: > 0.3 | concentration at 1 h [6]: 789 ng/g

Compound: Cc1nc2ccncc2n2c(-c3cc(COC(C)C)ccc3Cl)nnc12
metabolised at 0.25 h, 1 µM [3]: 57% | metabolised at 0.25 h, 1 µM [4]: 98% | IC50 [7]: 6.03 µM

Compound: Cc1nc2ccncc2n2c(-c3ccccc3Cl)nnc12
inhibition at 5 µM (CYP3A4): < 50% | AUC(0-inf) [8]: 1040 ng·h/mL | IC50 [9]: > 10 µM | inhibition at 5 µM (CYP2D6): < 50% | AUC(0-inf) [10]: 4230 ng·h/mL | Activity (Salmonella typhimurium): Non-toxic | IC50 [11]: > 10 µM | Cmax [12]: 997 ng/mL | half-life [13]: 0.47 h | IC50 (Phosphodiesterase 6): > 10 µM | pKa [14]: 2.7 | Kp at 1 h [2]: 0.65 | metabolised at 0.25 h, 1 µM [3]: 7% | metabolised at 0.25 h, 1 µM [4]: 13% | fraction unbound at 5 h [5]: > 0.3 | ED50 (Rattus norvegicus [15]): 21 mg/kg | concentration at 1 h [6]: 2730 ng/g | C0 [16]: 3020 ng/mL | half-life [17]: 2.36 h | inhibition at 5 µM (CYP2C9): < 50% | solubility [18]: 4000 µg/mL (≈ 13.5 mM) | clearance [19]: 38.7 mL/min/kg | IC50 [20]: 5.89 µM | IC50 [21]: > 10 µM | inhibition at 5 µM (CYP1A2): < 50% | Tmax [22]: 1.17 h | solubility kinetic at 4 h [23]: > 1000 µM | solubility [24]: > 1000 µM | Vd [25]: 1.02 L/kg | bioavailability [26]: 100% | pKa [27]: 2.7 | IC50 [28]: 6.92 µM | solubility [29]: 4000 µg/mL (≈ 13.5 mM) | IC50 [30]: > 10 µM | IC50 [31]: > 10 µM | inhibition at 5 µM (CYP2C19): < 50% | Vd [32]: 1.61 L/kg

Other lines, results leading:

metabolised at 0.25 h, 1 µM [3]: 14% | metabolised at 0.25 h, 1 µM [4]: 53% | IC50 [7]: > 10 µM
Compound: Cc1nc2ccncc2n2c(-c3cc(N4CCOCC4)ccc3Cl)nnc12

pKa [14]: 1
Compound: Cc1nc2cccnc2n2c(-c3ccccc3Cl)nnc12
